From ChEMBL document CHEMBL4261561, “Thiosemicarbazone-based selective proliferation inactivators inhibit gastric cancer cell growth, invasion, and migration” (Medchemcomm, 2017)

Columns and labels:
Format in all cases: functional, cell-based
[1] = system: MGC-803; test: Antiproliferative activity against human MGC803 cells after 72 hrs by MTT assay; settings: MGC-803, 72 h
Procedure, shortened: (§1)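 Exponentially growing cells were seeded at about 3×10^3 per well and left 24 h, then given fresh medium with a range of compound concentrations for 72 h. MTT solution (5 mg/mL) was added for another 4 h. Medium was removed, formazan was dissolved in DMSO, and absorbance was read at 570 nm. IC50 was derived statistically.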

[2] = system: SMMC-7721; test: Antiproliferative activity against human SMMC7721 cells after 72 hrs by MTT assay; settings: SMMC-7721, 72 h; procedure, shortened: as §1
[3] = system: MCF7; test: Antiproliferative activity against human MCF7 cells after 72 hrs by MTT assay; settings: MCF7, 72 h; procedure, shortened: as §1

IC50 [1] | IC50 [2] | IC50 [3] | SMILES
> 64 µM | > 64 µM | > 64 µM | C/C(=N\NC(=S)N1CCOCC1)c1cccc(O)c1
10.2 µM | 27.3 µM | 41.9 µM | CC(C)(C)OC(=O)N1CCN(C(=S)N/N=C/c2ccccc2O)CC1
58.4 µM | > 64 µM | > 64 µM | C/C(=N\NC(=S)N1CCN(C(=O)OC(C)(C)C)CC1)c1cc(Cl)ccc1O
3.06 µM | > 64 µM | 29.2 µM | C/C(=N\NC(=S)N1CCOCC1)c1cc(Cl)ccc1O
11.2 µM | > 64 µM | 49.2 µM | C/C(=N\NC(=S)N1CCOCC1)c1ccccc1O
> 64 µM | > 64 µM | > 64 µM | C/C(=N\NC(=S)N1CCOCC1)c1ccc(O)cc1
> 64 µM | > 64 µM | > 64 µM | C/C(=N\NC(=S)N1CCOCC1)c1ccccc1N
32.6 µM | > 64 µM | > 64 µM | S=C(N/N=C/c1ccc2ccccc2c1)N1CCOCC1
20.4 µM | 32.6 µM | > 64 µM | Oc1c(Br)cc(Br)cc1/C=N/NC(=S)N1CCOCC1
